Experimental data: publication PMC3667667 (Clinical pharmacology and therapeutics, 2012)
Values joined by “and” are separate entries in the source; they are usually repeats but may differ in a detail not shown here. Equal values may be shown once.

Columns and labels:
ABCB1 (P-gp) = details: humans, long-term treatment; ref 36 (Mouly); cited from earlier work
CYP3A = details: rats, long-term treatment; cited from earlier work
[1] = system: CAR variant containing the APYLT insertion; details: in vitro; ref 43 (Chen et al.); cited from earlier work
full-length CAR (CAR1) = details: in vitro; ref 43 (Chen et al.); cited from earlier work
CYP2B6 [2] = test: Gene expression in PBMCs isolated from treated healthy individuals; assay type: in vivo, human; details: single dose vs steady state; P = 0.036
ABCC2 = details: in vivo; ref 32 (Burhenne et al.); cited from earlier work
CYP2B6 [3] = test: CYP2B6 mRNA induction in primary human hepatocytes; assay type: cell-based; details: freshly isolated human hepatocytes, efavirenz 1 μmol/l, vs DMSO control
CYP3A4 activity = test: Plasma 4β-hydroxycholesterol, marker of CYP3A4 activity; assay type: in vivo, human
ABCB1 [4] = details: human intestinal cell line from colon adenocarcinoma; cited from earlier work
[5] = Pharmacokinetics of efavirenz in healthy subjects; details: male, human, in vivo
ABCB1 [6] = details: in vivo; ref 32 (Burhenne et al.); cited from earlier work
ABCB1 [7] = details: cited from earlier work
CYP3A4 [8] = details: humans, long-term treatment; ref 36 (Mouly); cited from earlier work
[9] = system: hepatic bilirubin metabolism; test: Total bilirubin levels; assay type: in vivo, human
CYP2B6 [10] = test: CAR target gene expression in PBMCs treated in vitro; assay type: cell-based, human; details: PBMCs of drug-naive individuals, 10 μmol/l, 48 h
CYP3A4 [11] = details: humans, long-term treatment; ref 36 (Mouly); cited from earlier work; remark: listed apart in the source
ABCB1 [12] = details: rats, everted gut sacs, long-term treatment; cited from earlier work
UGT1A1 = test: CAR target gene expression in PBMCs treated in vitro; assay type: cell-based, human; details: PBMCs of drug-naive individuals, 10 μmol/l, 48 h
ABCB1 [13] = test: as above; assay type: cell-based, human; details: PBMCs of drug-naive individuals, 10 μmol/l, 48 h
CAR target genes = test: Gene expression in PBMCs after multiple doses of ezetimibe; assay type: in vivo, human; details: multiple doses of ezetimibe 10 mg, treatment period B
Outline: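 PBMCs from 12 healthy male Caucasian volunteers aged 20–36 y, with the drug given after a fast of at least 10 h. EDTA blood (5 ml) drawn in the first 3 h of the pharmacokinetic day; spun 1,500g, 4 °C, 15 min; buffy coats pooled per subject, diluted in ice-cold PBS, Lymphoprep 700g, 30 min, room temperature. 1,500 ng total RNA reverse-transcribed; TaqMan real-time PCR for CYP2B6, UGT1A1, ABCB1, ABCC1, normalized to 18S-rRNA.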

ABCB1 [14] = details: ref 28 (Manceau et al.); cited from earlier work

For `O=C1Nc2ccc(Cl)cc2[C@@](C#CC2CC2)(C(F)(F)F)O1` [efavirenz], which “Intestinal ABCB1 (P-gp) expression levels” value (ABCB1 (P-gp)) is on record?
The value was “no impact”.

And the “Hepatic CYP3A-mediated midazolam metabolism” value (CYP3A)?
Its value is “induce”.

What about the “Trans-activating activity toward CAR variant containing the APYLT insertion” value [1] of the same compound?
The value was “negligible activity”.

What about the “Trans-activating activity toward full-length CAR (CAR1)” value (full-length CAR (CAR1)) of the same compound?
Its value is “high trans-activating activity”.

What about the “Pearson r, increase in CYP2B6 expression in PBMCs vs reduction in efavirenz AUC” value (CYP2B6 [2]) of the same compound?
The value was 0.61 and 0.608.

And the “ABCC2 expression in PBMCs” value (ABCC2)?
Its value is “no significant induction”.

And the “CYP2B6 expression in primary human hepatocytes” value (CYP2B6 [3])?
The value was “significantly increased”.

What about the “Pearson r, change in efavirenz AUC vs change in 4β-hydroxycholesterol levels” value (CYP3A4 activity; single dose vs steady state, P = 0.052) of the same compound?
Its value is −0.572.

And the 4β-hydroxycholesterol/cholesterol ratio (CYP3A4 activity; study days 25 and 30, multiple doses of efavirenz)?
The 4β-hydroxycholesterol/cholesterol ratio was “significant induction”.

What about the “ABCB1 expression and function in LS180 cells” value (ABCB1 [4]) of the same compound?
Its value is “increased expression and function”.

What about the “CLR gluc (renal clearance)” value [5] of the same compound?
The value was 0.050 ± 0.054 mL/min.

And the C max ([5]; 400 mg)?
The C max was 622 ± 244 ng/mL.

And the CL renal ([5]; 400 mg)?
Its CL renal is 0.062 ± 0.031 mL/min.

And the AUC(0-t) ([5]; 400 mg, AUC0–24 h)?
The AUC(0-t) was 6710 ± 2340 ng·h/mL.

What about the AUC(0-t) ([5]; 400 mg, AUC0–120 h) of the same compound?
Its AUC(0-t) is 17000 ± 6390 ng·h/mL.

And the Tmax ([5]; 400 mg, T max)?
Its Tmax is 2.4 ± 1.9 h.

What about the Tmax ([5]; Tmax) of the same compound?
The Tmax was 2 to 3 h.

And the “ABCB1 expression in PBMCs” value (ABCB1 [6])?
The value was “no significant induction”.

And the “ABCB1 induction in PBMCs in vitro” value (ABCB1 [7])?
Its value is “induction”.

And the “Intestinal CYP3A4 expression levels” value (CYP3A4 [8])?
The value was “no impact”.

And the “Total bilirubin levels after treatment” value ([9]; long-term efavirenz, mean ± SD, before treatment 9.82 ± 3.86, P = 0.023)?
Its value is 6.34 ± 2.48 mg/dL.

What about the “CYP2B6 mRNA induction in PBMCs in vitro” value (CYP2B6 [10]) of the same compound?
Its value is “significant induction”.

And the “CYP3A4-mediated metabolism (erythromycin breath test)” value (CYP3A4 [11])?
Its value is “induction”.

And the “ABCB1-mediated intestinal efflux of rhodamine 123” value (ABCB1 [12])?
The value was “without affecting”.

And the “UGT1A1 mRNA induction in PBMCs in vitro” value (UGT1A1)?
The value was “significant induction”.

And the “ABCB1 mRNA induction in PBMCs in vitro” value (ABCB1 [13])?
Its value is “significant induction”.

What does the source list for `O=C1[C@H](CC[C@H](O)c2ccc(F)cc2)[C@@H](c2ccc(O)cc2)N1c1ccc(F)cc1` [ezetimibe]?
Impact on target gene expression in PBMCs (CAR target genes): did not observe an impact; Impact on total bilirubin levels ([9]; multiple doses of ezetimibe, study days 15 and 17): No such impact

For `CCC1(c2ccccc2)C(=O)NC(=O)NC1=O` [phenobarbital], which “ABCB1 induction after treatment of cells” value (ABCB1 [14]) is on record?
Its value is “no induction”.

Which “ABCB1 induction after treatment of cells” value (ABCB1 [14]) does the source give for `CO[C@H]1/C=C/O[C@@]2(C)Oc3c(C)c(O)c4c(O)c(c(/C=N/N5CCN(C)CC5)c(O)c4c3C2=O)NC(=O)/C(C)=C\C=C\[C@H](C)[C@H](O)[C@@H](C)[C@@H](O)[C@@H](C)[C@H](OC(C)=O)[C@@H]1C` [rifampin] here?
The value was “no induction”.
